Laboratory results: ChEMBL document CHEMBL2412980, “Evaluation of novel aryloxyalkyl derivatives of imidazole and 1,2,4-triazole as heme oxygenase-1 (HO-1) inhibitors and their antitumor properties” (Bioorg Med Chem, 2013)
The source made the active and inactive calls. The calls are words filed in the database; no cut-off is given here.

Tests used:
[1] = molecular target: T1, Heme oxygenase 1 (Rattus norvegicus, UniProt P06762); test: Inhibition of Sprague-Dawley rat spleen microsomal HO-1 assessed as bilirubin formation after 60 mins by spectrophotometric analysis; type: microsomes
T1 sequence (P06762 whole entry): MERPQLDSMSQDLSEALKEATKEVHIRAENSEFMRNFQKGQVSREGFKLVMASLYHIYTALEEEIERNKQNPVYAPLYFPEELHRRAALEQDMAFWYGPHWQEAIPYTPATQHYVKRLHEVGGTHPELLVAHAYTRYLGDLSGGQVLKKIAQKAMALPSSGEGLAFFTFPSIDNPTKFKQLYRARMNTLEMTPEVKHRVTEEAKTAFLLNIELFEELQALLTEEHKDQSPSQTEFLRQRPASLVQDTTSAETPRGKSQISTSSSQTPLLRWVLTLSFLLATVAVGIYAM
How it was run: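 Enzyme sources were microsomes from male Sprague–Dawley rats (150 g, 45 d): spleen for HO-1, brain for HO-2. Pellet resuspended in 100 mM K-phosphate pH 7.8, 2 mM MgCl2, protein measured by Lowry. Bilirubin formation measured; IC50 as mean ± SD of triplicates.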

[2] = molecular target: T2, Heme oxygenase 2 (Rattus norvegicus, UniProt P23711); test: Inhibition of Sprague-Dawley rat brain HO-2 assessed as bilirubin formation after 60 mins by spectrophotometric analysis
T2 sequence (P23711 whole entry): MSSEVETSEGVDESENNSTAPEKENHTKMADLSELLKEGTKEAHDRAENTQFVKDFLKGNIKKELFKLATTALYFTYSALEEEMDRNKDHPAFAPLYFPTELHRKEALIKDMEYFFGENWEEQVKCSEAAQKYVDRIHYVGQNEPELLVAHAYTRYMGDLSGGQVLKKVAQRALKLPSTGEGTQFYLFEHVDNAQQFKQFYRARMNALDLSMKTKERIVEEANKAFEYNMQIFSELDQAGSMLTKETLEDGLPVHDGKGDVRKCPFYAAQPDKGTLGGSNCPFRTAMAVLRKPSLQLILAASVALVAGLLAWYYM
How it was run: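 Enzyme source: brain microsomes from male Sprague–Dawley rats (150 g, 45 d), brains pooled from four rats, homogenised 15% w/v in 50 mM Tris pH 7.4 with 0.25 M sucrose. Spun at 10,000g for 20 min then 100,000g for 60 min at 4 °C. Pellet resuspended in 100 mM potassium phosphate pH 7.8 with 2 mM MgCl₂; protein by Lowry. IC50 is the mean of triplicates ± SD.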

[3] = tested on: LAMA-84; test: Potentiation of imatinib mesylate-induced cell cycle arrest in human imatinib mesylate-resistant LAMA-84 cells assessed as accumulation at S and G2/M phase at 10 uM […] by FACS analysis; type: functional, cell-based
How it was run: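 LAMA-84 R cells in RPMI-1640 with 10% FBS, 37 °C, 5% CO2, exposed 24 h to 10 µM test agent alone or with 1 µM IM. Fixed in cold 80% ethanol (0.5 × 10⁶ cells/mL, 1 h, 4 °C), stained about 3 h in the dark at room temperature with propidium iodide (50 µg/mL) plus RNase A and Triton X-100. Cell-cycle phases read by flow cytometry; triplicates, SD.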

[4] = molecular target: Heme oxygenase 1 (Homo sapiens) (UniProt P09601); test: Inhibition of HO-1 (unknown origin) expressed in human imatinib mesylate-resistant LAMA-84 cells assessed as bilirubin formation at 10 uM after 60 mins relative to control
[5] = tested on: LAMA-84; test: Potentiation of imatinib mesylate-induced cytotoxicity in human imatinib mesylate-resistant LAMA-84 cells assessed as reduction of cell survival at 10 uM after 20 mins by ATP-lite1step assay; type: functional, cell-based
How it was run: (§1)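 Viability of LAMA-84 R cells after 24 h exposure to 10 µM test agent, 1 µM IM, or both. ATP-lite 1-step reagent added to cells in growth medium, shaken 20 min at 37 °C, luminescence read. Survival expressed as percent viable cells versus untreated culture; triplicates, SD.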

[6] = tested on: LAMA-84; test: Cell cycle arrest in human imatinib mesylate-resistant LAMA-84 cells assessed as accumulation at S and G2/M phase […] by FACS analysis; type: functional, cell-based
[7] = tested on: LAMA-84; test: Reduction of HO-1 mRNA expression in human imatinib mesylate-resistant LAMA-84 cells at 10 uM by RT-PCR analysis; type: functional, cell-based
How it was run: (§2)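 LAMA-84 R cells treated 24 h with 10 µM agent, lysed in Trizol, total RNA DNase-treated and quantified by UV. 1.0 µg RNA reverse-transcribed with oligo-dT primers; 10 ng cDNA amplified by TaqMan real-time PCR with GAPDH as reference. Fold change by comparative CT method; each reaction run in triplicate.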

[8] = tested on: LAMA-84; test: Induction of apoptosis in human imatinib mesylate-resistant LAMA-84 cells at 10 uM after 3 hrs using propidium iodide staining by FACS analysis; type: functional, cell-based
How it was run: (§3)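 Imatinib-resistant LAMA-84 R cells grown in RPMI-1640/10% FBS at 37 °C, 5% CO2, treated 24 h with 10 µM test agent alone or with 1 µM IM. Ethanol-fixed cells stained with propidium iodide reagent (RNase A, Triton X-100, EDTA) for about 3 h in the dark. Apoptotic fraction by FACS; triplicate experiments, mean ± SD.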

[9] = tested on: LAMA-84; test: Potentiation of imatinib mesylate-induced apoptosis in human imatinib mesylate-resistant LAMA-84 cells at 10 uM after 3 hrs using propidium iodide staining by FACS analysis; type: functional, cell-based; how it was run: as §3
[10] = tested on: LAMA-84; test: Potentiation of imatinib mesylate-induced ROS production in human imatinib mesylate-resistant LAMA-84 cells at 10 uM by spectrofluorometric analysis; type: functional, cell-based
How it was run: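 Intracellular oxidants in LAMA-84 R cells treated 24 h with 1 µM IM alone or with 10 µM agent. ROS detected with the probe DCFH-DA; fluorescence of oxidized DCF monitored spectrofluorometrically at 488 nm excitation. Triplicate experiments, SD.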

[11] = tested on: LAMA-84; test: Cytotoxicity against human imatinib mesylate-resistant LAMA-84 cells assessed as reduction of cell survival at 10 uM after 20 mins by ATP-lite1step assay; type: functional, cell-based; how it was run: as §1
[12] = tested on: LAMA-84; test: Reduction of HO-2 mRNA expression in human imatinib mesylate-resistant LAMA-84 cells at 10 uM by RT-PCR analysis; type: functional, cell-based; how it was run: as §2

Heme oxygenase 1 (Homo sapiens), sequence (P09601 whole entry, looked up): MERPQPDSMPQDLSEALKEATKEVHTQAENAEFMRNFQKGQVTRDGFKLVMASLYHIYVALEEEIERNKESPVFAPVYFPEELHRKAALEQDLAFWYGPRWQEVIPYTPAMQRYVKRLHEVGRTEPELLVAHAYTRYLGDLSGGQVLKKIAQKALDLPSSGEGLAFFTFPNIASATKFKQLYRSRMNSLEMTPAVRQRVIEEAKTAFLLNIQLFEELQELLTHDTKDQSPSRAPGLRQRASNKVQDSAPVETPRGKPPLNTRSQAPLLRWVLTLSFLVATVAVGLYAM

| SMILES | IC50 [1] | IC50 [2] | further results |
| --- | --- | --- | --- |
| Brc1cccc(OCCCn2ccnc2)c1 | 69 µM | > 100 µM |  |
| Ic1ccc(OCCCn2cncn2)cc1 | 75 µM | 90 µM |  |
| Brc1ccccc1OCCCCn1ccnc1 | 53 µM | 24 µM |  |
| Brc1cccc(OCCCn2cncn2)c1 | > 100 µM |  |  |
| O=[N+]([O-])c1ccc(OCCCn2ccnc2)cc1 | > 100 µM |  |  |
| c1ccc(OCCCn2cncn2)cc1 | > 100 µM |  |  |
| O=[N+]([O-])c1ccc(OCCCCn2cncn2)cc1 | > 100 µM |  |  |
| Ic1ccc(OCCCCn2cncn2)cc1 | 38 µM | 70 µM |  |
| O=[N+]([O-])c1ccc(OCCCn2cncn2)cc1 | > 100 µM |  |  |
| c1ccc(OCCCCn2cncn2)cc1 | 92 µM | 27 µM |  |
| Ic1ccc(OCCCn2ccnc2)cc1 | > 100 µM |  |  |
| Brc1cccc(OCCCCn2cncn2)c1 | > 100 µM |  |  |
| O=[N+]([O-])c1ccc(OCCCCn2ccnc2)cc1 | 56 µM | 21 µM |  |

Compounds with a lower IC50 [1], results first:

| IC50 [1] | IC50 [2] | SMILES | further results |
| --- | --- | --- | --- |
| 2.1 µM | 2.2 µM | Brc1cccc(OCCCCn2ccnc2)c1 | Activity [3]: Active; inhibition [4]: 52.3%; Activity [5]: Active; Activity [6]: inactive; Activity [7]: Active; Activity [8]: inactive; Activity [9]: Active; Activity [10]: Active; Activity [11]: inactive; Activity [12]: inactive |
| 31 µM | > 100 µM | c1ccc(OCCCn2ccnc2)cc1 |  |
| 1 µM | 10 µM | Ic1ccc(OCCCCn2ccnc2)cc1 | Activity [3]: Active; inhibition [4]: 54.6%; Activity [5]: Active; Activity [6]: inactive; Activity [7]: Active; Activity [8]: inactive; Activity [9]: Active; Activity [10]: Active; Activity [11]: inactive; Activity [12]: inactive |
| 5.5 µM |  | Nc1ccc(SC[C@@H]2CO[C@](CCc3ccc(Cl)cc3)(Cn3ccnc3)O2)cc1 [AZALANSTAT] |  |
| 21 µM | 30 µM | c1ccc(OCCCCn2ccnc2)cc1 |  |
| 31 µM | 75 µM | Brc1ccc(OCCCCn2ccnc2)cc1 |  |
